The list is not random: actives were taken first. Their share in the collection is about 3.7%.
b-catenin transl = modulators of beta-catenin nuclear translocation, primary screen, imaging, HeLa cells, immunofluorescence, high-content; hit rate 0.3% among 190,000; AID 1665, 2009; nuclear translocation activity, % at 5 µM;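 active = nuclear translocation activity above 50% at 5 µM, with a well cell count of 50 or more; inconclusive = wells under 50 cells across six images, flagged as toxic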;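 also: per-cell ratio of nuclear to cytoplasmic median beta-catenin stain intensity; plate controls were DMSO negative control for no effect and GSK-3 inhibitor IX positive control for full effect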
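Assay system: human HeLa cells, native beta-catenin; doses: 5 µM primary, 0.02–20 µM confirmation; incubation: compound treatment 24 h, 37°C, 5% CO2; technique: fluorescence imaging of beta-catenin antibody stain plus DAPI; measure: % activation, nuclear-to-cytoplasmic median beta-catenin signal ratio per cell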
Cl transport mod = KCC2 cotransporter modulators, thallium flux, primary screen, cell-based, HEK293 KCC2, FluoZin-2 fluorescence, MLSMR. B-score of Tl+ flux slope (higher = more flux/activation; lower = inhibition) at 10 µM. KCC2 cells, thallium flux FluoZin-2 fluorescence. Solute carrier family 12 member 5 (Homo sapiens), Q9H2X9. hit rate 2.2% among 190,000;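 active = thallium flux slope and its plate-corrected score both differing from the plate sample mean at a set confidence after two filtering rounds, in either direction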;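 also: slope of fluorescence scaled to starting intensity during 10 to 20 s after thallium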
MT stabilizer = microtubule stabilizers in HeLa cells, primary screen, imaging, high-content imaging; HeLa tubulin immunostaining HCS, 24 h; share of cells brighter than vehicle mean+2SD; % tubulin-high responders, % at 10 µM; hit rate 0.83% among 200,000; AID 2205, 2009;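 active = plate Z-score above 3 for both tubulin-high and condensed-nucleus cell shares, with cell loss under 80%, at 10 µM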;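 also: anti alpha tubulin signal scored within the nucleus-defined area of each cell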
ROMK primary = ROMK potassium channel modulators, primary screen, cell-based, thallium flux, MLSMR library; ATP-sensitive inward rectifier potassium channel 1 (Homo sapiens), P48048; Tet-inducible ROMK, thallium flux fluorescence; actives lie on both sides; B-score at 10 µM; hit rate 2% among 130,000; AID 1918, 2009;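 active = signal ratio slope over the read window, or its plate-corrected B-score, at least 3 SD from the plate mean, either direction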;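 also: B-score of the F/F0 ratio slope over 7 to 12 s after thallium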
Target sequence (P48048 whole entry, looked up): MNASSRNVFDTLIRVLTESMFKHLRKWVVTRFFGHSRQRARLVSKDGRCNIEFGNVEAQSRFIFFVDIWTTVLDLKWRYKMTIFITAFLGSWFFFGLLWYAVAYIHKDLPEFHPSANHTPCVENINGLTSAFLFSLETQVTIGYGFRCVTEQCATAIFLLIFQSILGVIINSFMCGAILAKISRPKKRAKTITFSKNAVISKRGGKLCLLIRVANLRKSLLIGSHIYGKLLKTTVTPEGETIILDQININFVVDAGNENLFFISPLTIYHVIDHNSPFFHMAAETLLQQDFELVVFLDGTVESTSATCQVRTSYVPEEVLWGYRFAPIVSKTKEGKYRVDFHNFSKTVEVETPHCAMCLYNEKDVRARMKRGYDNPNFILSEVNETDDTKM
DTT redox prof = compounds producing H2O2 with reducing agent – biochemical, NIH compound library profiling, artefact control for MLSCN library redox annotation, primary screen | DTT-dependent redox cycling H2O2, phenol red/HRP absorbance; 100% = 100 µM peroxide control, 0% = buffer | activation, % at 10 µM | hit rate 0.03% among 200,000;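 active = activation of at least 50% relative to the plate's high and low controls in the primary single-dose screen; inactive = activation below 50%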;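 also: compound incubated with DTT at 0.8 mM final as the reducing agent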
KCC2 secondary = KCC2 modulators in sodium-free buffer, confirmation, cell-based, HEK293 KCC2, thallium flux, secondary assay; FluoZin2 fluorescence; active compounds read high; hit rate 15% among 3,700; normalised thallium flux (F/F0 slope) at 10 µM; shares compounds with Cl transport mod;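 active = thallium flux slope above the same plate's solvent-only control mean plus 3 SD; inconclusive = the two replicate wells disagree; inactive = no significant difference from solvent-only control wells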
KCC2 bumet counter = thallium flux persisting under bumetanide in KCC2 cells, confirmation, counter-screen for KCC2 modulator project, cell-based, HEK293 KCC2, FluoZin2, secondary assay 3. shares compounds with Cl transport mod. HEK293-KCC2 + bumetanide/ouabain; active compounds read high. normalized thallium flux at 10 µM. hit rate 49% among 3,700;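 active = thallium entry rate above the same plate's blocked-transporter control wells by more than 3 SD; inconclusive = the two repeat wells disagree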;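 also: raw slope of fluorescence over initial fluorescence between 10 and 20 s after thallium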
KCC2 secondary2 = KCC2 modulators without ouabain present, confirmation, cell-based, HEK293 KCC2, thallium flux, FluoZin2, secondary assay 2 | thallium flux FluoZin2 fluorescence; actives lie on both sides; F/F0 rise rate, 10–20 s post-thallium | shares compounds with Cl transport mod | normalized thallium flux at 10 µM | AID 1715, 2009 | hit rate 23% among 3,700;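 active = thallium flux slope more than 3 SD above or below the plate's solvent-only control mean, mostly below; inconclusive = the two repeat wells disagreed; inactive = no significant shift from solvent-only controls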;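 also: raw slope with 0.1% DMSO as baseline and bumetanide as block control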
HEK293 Tl flux = thallium flux modulation in parental HEK cells, confirmation, counter-screen for KCC2 modulator project, cell-based, counterscreen 1; hit rate 46% among 3,700; shares compounds with Cl transport mod; thallium flux rate (normalised fluorescence) at 10 µM; HEK293 parental cells, thallium flux FluoZin2, ouabain; baseline-ratio fluorescence slope, 10–20 s after thallium;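 active = thallium flux rate significantly above the same plate's solvent-only control wells, beyond their mean plus 3 SD; inconclusive = the two replicate wells gave conflicting results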
KCC2 ouabain = KCC2 inhibitors and activators, ouabain retest, confirmation, HEK-KCC2 cells. AID 1717, 2009. HEK293-KCC2, thallium flux FluoZin2 fluorescence; bidirectional: low = inhibitor, high = activator. shares compounds with Cl transport mod. raw Tl+ flux slope (below DMSO = inhibition, above = activation) at 10 µM. hit rate 48% among 3,700;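 active = thallium flux slope beyond 3 SD from same-plate DMSO control mean in most replicates, usually higher, sometimes lower; inconclusive = repeat tests gave conflicting results; inactive = no significant difference from controls in most replicates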;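 also: slope of initial-normalized fluorescence between seconds 10 and 20 after thallium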
HEK293 Tl flux2 = native HEK Tl+ uptake effects, second counter-screen – HEK cells, counterscreen 2, counter-screen for KCC2 modulator project, confirmation. HEK293 parental, thallium flux FluoZin-2 fluorescence slope. hit rate 33% among 3,700. thallium flux slope at 10 µM. shares compounds with Cl transport mod. AID 1718, 2009;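 active = thallium flux slope above the same plate's solvent-control mean plus 3 SD in both duplicate wells; inconclusive = duplicate wells that disagreed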;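 also: run without ouabain in cells lacking the KCC2 cotransporter; slope of fluorescence scaled to its starting value between 10 and 20 s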
Active calls of the source: *; ? = inconclusive; nt = no result shown.

SMILES	b-catenin transl	Cl transport mod	MT stabilizer	ROMK primary	DTT redox prof	KCC2 secondary	KCC2 bumet counter	KCC2 secondary2	HEK293 Tl flux	KCC2 ouabain	HEK293 Tl flux2
CC(C)n1nnnc1-c1cc(Cl)cc(Cl)c1	-0.5	3.39*	1.8	0.0766	-3.6	0.0169	0.00527	0.03	0.00745	0.0167	0.0102
CC1=C(C#N)C(Nc2ccc(C)cn2)(C(F)(F)F)C(=O)N1 (configuration not stated)	-2.6	0.00565	2.7	-0.557	-0.5	nt	nt	nt	nt	nt	nt
N#C/C(=C(/O)CCl)c1nc(-c2ccccc2)cs1	-0.4	-1.22	nt	nt	nt	nt	nt	nt	nt	nt	nt
O=[N+]([O-])c1ccc2[nH]c(O)c(N=NC(=S)NCC3CCCO3)c2c1 (configuration not stated)	-2.6	3.2	1.9	0.759	-0.1	nt	nt	nt	nt	nt	nt
CSc1ccc(NC(=O)NCc2ccccc2)cc1	0.2	0.589	nt	nt	nt	nt	nt	nt	nt	nt	nt
Cc1nccc(-c2cccc(N/N=C(\C#N)C(=O)c3ccccc3)c2)n1	0.4	-5.09*	nt	nt	nt	?	0.0358*	0.0306	0.0146*	0.025	0.0115*
O=C(/C=C/c1ccccc1)CC(=O)c1ccccc1O	-1.3	6.81*	3.0	nt	-1.3	0.00536	0.0111*	0.0306	0.0126*	?	0.0152*
S=c1[nH]nc(C2(c3ccccc3)CCCC2)o1	-0.7	-3.14*	nt	nt	nt	0.00931	0.00665	0.0233*	0.00683	0.0184*	0.00939
Cc1ccc(CSc2nc3sc(C)c(C)c3c(=O)n2Cc2ccco2)cc1	0.5	9.36*	1.0	nt	4.8	0.00725	0.0187*	0.039*	0.0241*	0.031*	0.023*
Cc1ccc2c(Cl)cc(Cl)c(OCC(=O)NC(C)(C)C)c2n1	0.0	6.88*	3.6	-0.652	-1.5	0.0103	0.0309*	0.0304	0.0175*	0.0322*	?
CN(C)c1ccc(/C=N/n2c(-c3ccccc3Br)n[nH]c2=S)cc1	0.5	5.79*	nt	-0.612	nt	0.0109	0.023*	0.0311	0.0124*	?	0.0112
Cc1cccc(OCC(=O)Nc2ccc(N3CCN(C(=O)c4ccccc4)CC3)cc2)c1	-0.2	1.09	5.7	0.452	-0.3	nt	nt	nt	nt	nt	nt
N#C/C(=C\c1ccc(O)c([N+](=O)[O-])c1)c1nc2ccccc2s1	2.9	-6.21*	3.5	-0.666	0.4	0.00786	0.00596	0.0318	0.00702	0.0133*	0.0105
O=C(O)c1ccc(-c2nc(-c3ccccc3)cs2)cc1	1.5	-1.89	2.2	-0.917	-1.1	nt	nt	nt	nt	nt	nt
NN/C(=C\[N+](=O)[O-])Nc1ccccc1	-2.5	-0.688	2.2	nt	-0.6	nt	nt	nt	nt	nt	nt
Cc1ccc(S(=O)(=O)/N=C(/c2ccccc2)N2CCOCC2)c(C)c1	-6.5	0.277	6.7	-0.407	0.2	nt	nt	nt	nt	nt	nt
C=CCNc1oc(COc2ccc(C)cc2)nc1C#N	-0.2	nt	3.7	nt	-3.0	0.008	0.00531	0.0321	0.00744	?	0.0107
CC(/C=C\C=C\c1ccccc1)=N\NC(=O)c1cncc(Br)c1	1.1	12.6*	7.9	0.524	-1.3	?	0.0289*	0.036	0.0377*	0.0313*	0.0173*
S=c1[nH]c(-c2ccccc2)cn1/N=C/c1ccccc1Br	-3.0	45.6*	4.0	0.509	0.4	?	0.0659*	0.0632*	0.0671*	0.0795*	0.0466*
O=C(CCCn1ncn2c(cc3occc32)c1=O)N1CCc2ccccc2C1	-0.5	-2.81*	4.3	0.0454	-0.2	0.00526	0.00494	0.0236*	0.00739	?	0.0114
COc1ccc(CN2C3CCCC2CC(NC(=O)Nc2ccccc2C)C3)cc1 (configuration not stated)	-2.5	2.55*	4.7	-2.2	0.3	0.00639	0.00457	0.0273	?	0.0174	0.01
CC(C)OC(=O)CSc1nnc(-c2ccccc2)n1N	-2.0	nt	4.1	nt	-0.9	nt	nt	nt	nt	nt	nt
Cc1sc2ncnc(SCC(=O)NCC(C)C)c2c1C	-2.8	1.85	1.4	0.599	-1.8	nt	nt	nt	nt	nt	nt
O=C(OCc1cncs1)c1ccccc1	-4.3	0.0187	4.3	0.591	-0.9	nt	nt	nt	nt	nt	nt
CC(C)OC(=O)CSc1nnc(-c2cnccn2)n1Cc1ccco1	-6.1	-0.197	5.0	0.201	0.6	nt	nt	nt	nt	nt	nt
SMILES	b-catenin transl	Cl transport mod	MT stabilizer	ROMK primary	DTT redox prof	KCC2 secondary	KCC2 bumet counter	KCC2 secondary2	HEK293 Tl flux	KCC2 ouabain	HEK293 Tl flux2
Oc1c(Br)cc(C=Nc2ccc3nc(-c4ccccc4)[nH]c3c2)c(O)c1Br	0.1	-3.48*	3.9	-0.00851	-1.3	0.00708	0.00456	0.0276	0.00623	0.0132*	0.00867
COc1ccc(/C(C)=N/NC(=S)Nc2cc(C)ccc2C)cc1	1.0	25.3*	6.2	-0.0168	-2.4	0.00811	0.0483*	0.0458*	0.0361*	0.0408*	0.0376*
CN1CCN(S(=O)(=O)c2ccc(-c3ccc(Cl)cc3)cc2)CC1	nt	nt	2.5	nt	-2.2	0.00663	0.00594	0.0319	0.00706	0.0173*	0.00963
CC(=O)CCn1c(=O)n(CCC(C)=O)c(=O)n(CCC(C)=O)c1=O	1.0	0.729	3.6	nt	0.1	0.0094	?	0.0345	0.00834	0.0236	?
CCSc1nc2ccccc2c(=O)n1C1CCOC(C)(C)C1 (configuration not stated)	nt	-2.31	3.8	0.0603	-0.4	nt	nt	nt	nt	nt	nt
CCCCCCC1(C)NC(=S)N(c2ccccc2)N1 (configuration not stated)	-0.7	-0.0721	4.9	0.373	-0.4	nt	nt	nt	nt	nt	nt

Source: PubChem BioAssay (several laboratories)
